Assay results: article PMC7903221 (Bioorganic & medicinal chemistry, 2020)

Experiments:
[1] = system: NCI-H1975; test: MTT assay, NCI-H1975; type: cell-based, human; settings: read-out: IC50 Value NCI-H1975, 72 hours
Outline: (§1)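 Human NSCLC lines were kept in RPMI 1640 with 10% FBS at 37 °C, 5% CO2, passaged every 2–3 days. Cells were seeded at 5,000–7,000/well depending on line and left 24 h. Test compound in DMSO/water (1 mM stock) was added at final 1, 4, 16 and 32 μM in medium, 6 replicates, for 72 h. MTT was applied for 3–4 h, then medium was replaced by DMSO for 15 min and OD read at 540 nm. IC50 is growth inhibition of 50% versus untreated cells.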

[2] = system: NCI-H460; test: MTT assay, NCI-H460; type: cell-based, human; settings: read-out: IC50 Value NCI-H460, 72 hours
Outline: as §1

[3] = system: HCC827; test: MTT assay, HCC827; type: cell-based, human; settings: read-out: IC50 Value HCC827, 72 hours
Outline: as §1

[4] = system: A549; test: MTT assay, A549; type: cell-based, human; settings: read-out: IC50 Value A549, 72 hours
Outline: as §1

[5] = system: nine NSCLC cell lines; test: NCI-60 one-dose assay, average over nine NSCLC cell lines; type: cell-based; settings: Homo sapiens, 48 h, read-out: Growth % Average
Outline: (§2)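 NCI DTP single-dose screen. Cells were seeded at a density tied to doubling rate and incubated 24 h, then exposed to test compound at 10 μM for 48 h. Growth percentage is relative to the starting cell population: positive means net growth, negative means cell loss. It is given per NSCLC line or as the mean across the nine NSCLC lines.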

[6] = system: NSCLC cell lines (NCI-H460, NCI-H1975, HCC827, and A549); test: MTT assay, panel of four NSCLC cell lines; type: cell-based, human
Outline: as §1

[7] = system: HOP-62; test: NCI-60 five-dose assay, HOP-62; type: cell-based, human; settings: 48 hours, total growth inhibition
[8] = system: HOP-92; test: NCI-60 five-dose assay, HOP-92; type: cell-based, human; settings: 48 hours, total growth inhibition
[9] = system: NCI-H522; test: NCI-60 one-dose assay, NCI-H522; type: cell-based; settings: Homo sapiens, NCI-H522, 48 h, read-out: Growth % NCI-H522
Outline: as §2

[10] = system: A549/ATCC; test: NCI-60 five-dose assay, A549/ATCC; type: cell-based; settings: 48 hours, total growth inhibition
[11] = system: C57BL/6 mice; test: Preliminary in vivo toxicity study; settings: 20 mg/kg IP on days 0, 7, 14 and 29
[12] = system: NCI-H522; test: NCI-60 five-dose assay, NCI-H522; type: cell-based, human; settings: 48 hours, total growth inhibition
[13] = system: NCI-H23; test: NCI-60 five-dose assay, NCI-H23; type: cell-based, human; settings: 48 hours, total growth inhibition
[14] = system: NSCLC cell lines; test: NCI-60 five-dose assay, ranges over NSCLC cell lines; type: cell-based; settings: Homo sapiens; for GI50: read-out: GI50 values, range over NSCLC cell lines; for CC50: read-out: LC50 values, range over NSCLC cell lines
[15] = system: EKVX; test: NCI-60 five-dose assay, EKVX; type: cell-based, human; settings: 48 hours, total growth inhibition
[16] = system: NCI-H322M; test: NCI-60 five-dose assay, NCI-H322M; type: cell-based, human; settings: 48 hours, total growth inhibition
[17] = system: NCI-H226; test: NCI-60 five-dose assay, NCI-H226; type: cell-based, human; settings: 48 hours, total growth inhibition
[18] = system: NCI-H460; test: NCI-60 five-dose assay, NCI-H460; type: cell-based, human; settings: 48 hours, total growth inhibition
[19] = system: NCI-H460; test: NCI-60 one-dose assay, NCI-H460; type: cell-based; settings: Homo sapiens, NCI-H460, 48 h, read-out: Growth % NCI-H460
Outline: as §2

Compound `N.N.[Cl][Pt][Cl]` [Cisplatin, cisplatin] has an IC50 [1] of 3 µM, an IC50 [2] of 6 µM and an IC50 [3] of 9 µM. The IC50 [4] was 5 µM.

In the case of `[Br-].[Br-].c1ccc2cc(Cn3cc[n+](Cn4cc[n+](Cc5ccc6ccccc6c5)c4)c3)ccc2c1` [Compound 1, 1-(naphthalen-2-ylmethyl)-3-((3-(naphthalen-2-ylmethyl)-imidazolium-1-yl)methyl)-imidazolium bromide], the activity at 10 µM [5] is reported as 79.5% and the “IC50 values for three of the four cell lines” value ([6]; MTT, 72 hours, three of the four cell lines tested) is reported as “above the testing concentration”.

`c1ccc2cc(Cn3cc[n+](CCn4cc[n+](Cc5ccc6ccccc6c5)c4)c3)ccc2c1` [Compound 2, 1-(naphthalen-2-ylmethyl)-3-(2-(3-(naphthalen-2-ylmethyl)-imidazolium-1-yl)ethyl)-imidazolium bromide] showed an activity at 10 µM [5] of 80.9%.

In the case of `c1ccc2cc(Cn3cc[n+](CCCn4cc[n+](Cc5ccc6ccccc6c5)c4)c3)ccc2c1` [Compound 3, 1-(naphthalen-2-ylmethyl)-3-(3-(3-(naphthalen-2-ylmethyl)-imidazolium-1-yl)propyl)-imidazolium bromide], the activity at 10 µM [5] is reported as 72.8%.

For `c1ccc2cc(Cn3cc[n+](CCCCCn4cc[n+](Cc5ccc6ccccc6c5)c4)c3)ccc2c1` [Compound 5, 1-(naphthalen-2-ylmethyl)-3-(5-(3-(naphthalen-2-ylmethyl)-imidazolium-1-yl)pentyl)-imidazolium bromide], the activity at 10 µM [5] was 53.9%.

`c1ccc2cc(Cn3cc[n+](CCCCCCn4cc[n+](Cc5ccc6ccccc6c5)c4)c3)ccc2c1` [Compound 6, 1-(naphthalen-2-ylmethyl)-3-(6-(3-(naphthalen-2-ylmethyl)-imidazolium-1-yl)hexyl)-imidazolium bromide] gave an activity at 10 µM [5] of 47.3%.

For `c1ccc2cc(Cn3cc[n+](CCCCCCCn4cc[n+](Cc5ccc6ccccc6c5)c4)c3)ccc2c1` [Compound 7, 1-(naphthalen-2-ylmethyl)-3-(7-(3-(naphthalen-2-ylmethyl)-imidazolium-1-yl)heptyl)-imidazolium bromide], the activity at 10 µM [5] was 30%.

For `[Br-].[Br-].c1ccc2cc(Cn3cc[n+](CCCCCCCCCCn4cc[n+](Cc5ccc6ccccc6c5)c4)c3)ccc2c1` [Compound 10, 1-(naphthalen-2-ylmethyl)-3-(10-(3-(naphthalen-2-ylmethyl)-imidazolium-1-yl)decyl)-imidazolium bromide], the “TGI HOP-62” value [7] was 7.24 µM, the “TGI HOP-92” value [8] was 2.96 µM and the activity at 10 µM [9] was -72.3%. The “TGI A549/ATCC” value [10] was 13.3 µM, the activity at 10 µM [5] was 2.47% and the tolerability [11] was “well tolerated”. The “TGI NCI-H522” value [12] was 1.94 µM, the “TGI NCI-H23” value [13] was 3.35 µM and the GI50 [14] was 0.396 to 3.55 µM. For the same compound, the CC50 [14] was 15.2 to 58.4 µM and the “TGI EKVX” value [15] was 9.07 µM.

With `[Br-].[Br-].c1ccc2cc(Cn3cc[n+](CCCCCCCCCCCCn4cc[n+](Cc5ccc6ccccc6c5)c4)c3)ccc2c1` [Compound 12, 1-(naphthalen-2-ylmethyl)-3-(12-(3-(naphthalen-2-ylmethyl)-imidazolium-1-yl)dodecyl)-imidazolium bromide] the “TGI HOP-62” value [7] was 2.65 µM, the “TGI HOP-92” value [8] was 1.40 µM and the “TGI NCI-H322M” value [16] was 3.90 µM. The “TGI A549/ATCC” value [10] was 3.57 µM, the activity at 10 µM [5] was -60.9% and the IC50 ([6]; Homo sapiens, 72 h, read-out: IC50 values for three of the four cell lines) was under 1 µM. The “TGI NCI-H522” value [12] was 1.25 µM, the “TGI NCI-H23” value [13] was 2.40 µM and the “TGI NCI-H226” value [17] was 5.52 µM. For the same compound, the GI50 [14] was 0.47 to 0.984 µM, the CC50 [14] was 7.29 to 14.6 µM and the “TGI NCI-H460” value [18] was 2.96 µM. The “TGI EKVX” value [15] was 4.20 µM and the activity at 10 µM [19] was -69.9%.
